XiGFP reactiv = activators of X-chromosome reactivation in mouse fibroblasts. XiGFP mouse fibroblasts, % GFP-positive cells imaging, 3 d; cells co-treated with 5-aza-dC sensitizer; scaled so ellipticine positive control = 100%. activation, % at 7.58 µM. hit rate 0.055% among 360,000. AID 743238;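 active means mean normalized replicate activation at least 10% and every replicate at or above 10%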;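 further: 0% = median of on-plate neutral control wells and 100% = ellipticine 6 µM median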
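assay system = SV40-immortalized XiGFP fibroblast cells, line 68-5-11 | buffer or medium = DMEM plus 5-aza-dC sensitizer | doses = single-point pinned compound dosing | times = 3-day compound exposure, then 15 min fixation at room temperature | benchmarks = positive control ellipticine, 6 µM final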
E-selectin induc = induces E-selectin expression in human endothelial cells | HUVEC E-selectin immunofluorescence imaging; normalized: neutral wells 0, TNF-alpha wells 100 | activation, % at 7.58 µM | hit rate 0.37% among 260,000 | AID 686992;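 active means mean E-selectin-positive cell signal at least 10% of the positive control, reached in at least 60% of replicates, without over 20% cell loss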
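Assay system: HUVEC primary endothelial cells. Input: 3,000 HUVEC seeded per well. Doses: one compound dose added by pin transfer. Read-out basis: % PE-positive cells. Benchmarks: TNF-alpha high, DMSO low. Detection: immunofluorescence imaging. Buffer or medium: EGM-2, gelatin.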
Starred values were filed as active, the others as inactive; · = no result given; ! = not active in a repeat. This is one part of a sample in which hits are shown more often than they occur.

SMILES	XiGFP reactiv	E-selectin induc
CS(=O)(=O)N1C[C@@H]2C(c3ccccc3)[C@H](C1)N2CC1CC1 (some centres not stated)	0	·
CC(C)NC(=O)N1C[C@@H]2C(c3ccccc3)[C@H](C1)N2C (some centres not stated)	0	·
C=CCN1[C@@H]2CN(CC(F)(F)F)C[C@H]1C2c1ccc(Br)cc1 (some centres not stated)	0	·
CC1(C)OC(c2ccccc2)=C/C(=C/C=C2C(=O)NC(=S)NC2=O)O1	0	533*
CN1[C@@H]2CN(S(C)(=O)=O)C[C@H]1C2c1ccc(Br)cc1 (some centres not stated)	0	·
Cc1ccc(OC(F)F)c(N2C(=O)C3C4CCC(O4)C3C2=O)c1 (configuration not stated)	0	35*
Nc1ccc2ccc3cccc[n+]3c2c1	0	·
CCOC(=O)c1c(C)n(Cc2ccc(F)cc2)c2ccc(O)cc12	0	·
C=COCCn1c(C)c(C(C)=O)c2cc(O)ccc21	0	56*
CC(=O)N1[C@@H]2Cn3c(ccc(-c4cccc(C(=O)N(C)C)c4)c3=O)[C@H]1[C@@H](C(=O)O)[C@@H]2CO	0	·
C=CCN1[C@@H]2CN(C(C)=O)C[C@H]1C2c1ccc(Br)cc1 (some centres not stated)	0	·
c1ccc2c(N3CCNCC3)cccc2c1	0	0
c1ccc2nc(N3CCNCC3)ccc2c1	0	70*!
CN(C)CC1CCCCC1OC(=O)Cc1ccc(Cl)c([N+](=O)[O-])c1 (configuration not stated)	0	50*
CN1/C(=C\C=C2C(=O)NC(=S)NC2=O)C(C)(C)c2ccccc21	0	·
C[n+]1c(-c2ccccc2)c2cc(N)ccc2c2ccc(N)cc21	19*	9
CS(=O)(=O)N1C[C@@H]2N[C@H](C1)C2c1ccccc1 (some centres not stated)	0	·
CN1[C@@H]2CN(CC(F)(F)F)C[C@H]1C2c1ccc(Br)cc1 (some centres not stated)	0	·

Screens from PubChem BioAssay.
